Here are results for 26 molecules from ChEMBL document CHEMBL3862013 (Bioorg Med Chem, 2016).

What is called IC50 is the concentration that gives 50% inhibition. What is called CC50 is the concentration that lowers cell viability or growth by half.

Each structure is given as a SMILES string.

Series [1] deals with Human immunodeficiency virus 1. Nature of the series: Antiviral activity against ENV pseudotyped HIV1 subtype C ZM233M.PB6. The format is functional. The settings on record: Human immunodeficiency virus 1, subtype C ZM233M.PB6.
Series [2] can be described thus: Inhibition of HIV1 HXB2 Env-mediated cell-cell fusion using MAGI-CCR5 as target cells and HL2/3 as effector cells preincubated with target cells for 1 hr followed by effector cells addition measured after 24 hrs by beta-galactosidase reporter gene assay. The following applies: Human immunodeficiency virus 1, HXB2.
Series [3] relates to Vesicular stomatitis virus. The series can be described thus: Antiviral activity against G-glycoprotein expressing VSV. Format: functional.
Series [4] concerns Human immunodeficiency virus 1. The series can be described thus: Antiviral activity against ENV pseudotyped HIV1 subtype A/E AA058. The format is functional. The settings on record: Human immunodeficiency virus 1, subtype A/E AA058.
A short description of series [5]: Cytotoxicity against human MT2 cells after 4 days by XTT assay. Format: toxicity, cell-based. The settings on record: mt2, 96 h. In short, it runs like this:
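Run in parallel with the antiviral assay. Graded compound added to an equal volume of MT-2 cells (10^5 cells/ml) and incubated 4 days. XTT added, and soluble formazan read at 450 nm after 4 hours.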
(In general: Formazan colour is commonly taken as a measure of viable cells.)

Series [6] deals with Human immunodeficiency virus 1. The series can be described thus: Antiviral activity against ENV pseudotyped HIV1 subtype D QD435.100M.ENV.B5. Format: functional. The following applies: Human immunodeficiency virus 1, subtype D QD435.100M.ENV.B5.
Series [7] deals with Human immunodeficiency virus 1. Nature of the series: Antiviral activity against ENV pseudotyped HIV1 PRHPA4259 clone 7. Format: functional. The settings on record: Human immunodeficiency virus 1, PRHPA4259 clone 7.
Series [8] has as its system Human immunodeficiency virus 1. Nature of the series: Inhibition of CD4-dependent CXCR4-tropic HIV1 3B cell to cell transmission using Ghost X4/R5 cells as target cells and H9 as effector cells assessed as p24 release incubated for 4 hrs by sandwich ELISA method. The settings on record: Human immunodeficiency virus 1, 3B. Format: functional. (ELISA stands for enzyme-linked immunosorbent assay.)

The subject of series [9] is Human immunodeficiency virus 1. Nature of the series: Antiviral activity against ENV pseudotyped HIV1 subtype A/D QA790.204I.ENV.E2. Format: functional. The following applies: Human immunodeficiency virus 1, subtype A/D QA790.204I.ENV.E2.
Series [10] relates to Human immunodeficiency virus 1. The series can be described thus: Antiviral activity against ENV pseudotyped HIV1 subtype A/D QA790.204I.ENV.C8. The format is functional. The settings on record: Human immunodeficiency virus 1, subtype A/D QA790.204I.ENV.C8.
For series [11], the system named is Human immunodeficiency virus 1. Nature of the series: Antiviral activity against HIV1 3B assessed as inhibition of multi-cycle viral infection in human MT2 cells by measuring p24 production preincubated for 30 mins followed by addition of cells measured after 4 days by sandwich ELISA. The format is functional, cell-based. The gist of the method:
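Overnight at 37 °C, then supernatant replaced with fresh medium. Day 4 post-infection, supernatants mixed with equal volume 5% Triton X-100 and p24 measured by sandwich ELISA. IC50 derived from percent inhibition of p24 production; mean ± SD.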

The nature of series [12]: Cytotoxicity against human TZM-bl cells after 3 days by XTT assay. Format: toxicity, cell-based. The following applies: 72 h. In short, it runs like this: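 Graded compound concentrations added to an equal volume of TZM-bl cells (10^5/ml) and incubated 3 days. XTT added, then formazan read at 450 nm after 4 h. CC50 derived from percent cytotoxicity; mean ± SD.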
Series [13] relates to Human immunodeficiency virus 1. The series can be described thus: Antiviral activity against X4 tropic HIV1 HXB2 assessed as inhibition of single cycle viral infection in human TZM-bl cells preincubated for 30 mins followed by addition of cells measured after 3 days by luciferase reporter gene assay. Format: functional, cell-based. A general note: In a reporter assay the amount or activity of a reporter protein is the signal.

For series [14], the system named is Human immunodeficiency virus 1. The series can be described thus: Inhibition of CD4-dependent CCR5-tropic HIV1 ADA cell to cell transmission using Ghost X4/R5 cells as target cells and MOLT4 as effector cells assessed as p24 release incubated for 4 hrs by sandwich ELISA method. The format is functional, cell-based. The settings on record: Human immunodeficiency virus 1, ADA, MOLT-4, 4 h.

[15] abbreviates: Human immunodeficiency virus 1, 3B, MT2.
[16] abbreviates: Human immunodeficiency virus 1, HXB2, TZM-bl.

`Cc1nc([C@H](NC(=O)c2ccc(-c3ccc(Cl)cc3)[nH]2)[C@@H]2CCCCN2)sc1CO`: the IC50 in series [1] came out at 1.7 µM; in series [2], 8.9 µM; in series [3], 7.1 µM; in series [4], 4.4 µM; in [6], 1.6 µM; in series [7], 1.4 µM. For the same molecule, the IC50 in series [8] is 8.8 µM; in [9], 0.71 µM; in [10] it was 1.5 µM; in series [11] (setting [15]), 0.85 µM. Also, the CC50 in series [5] turned out to be 24.8 µM; in [12], 23.6 µM.
Take `Cc1ccc(-c2ccc(C(=O)N[C@H](CN)c3nc(C)c(CO)s3)[nH]2)cc1F`: the CC50 worked out at 24.3 µM in [5] and 26.2 µM in [12]. Moreover, the IC50 was found to be 1.1 µM in series [13] (setting [16]) and 0.65 µM in series [11] (setting [15]).
The like results for `Cc1ccc(-c2ccc(C(=O)N[C@H](c3nc(C)c(CCO)s3)[C@@H]3CCCCN3)[nH]2)cc1F` were, in that order, 29.7 µM, 28.8 µM, 10.6 µM and 6.1 µM.
Consider `Cc1nc([C@@H](NC(=O)c2ccc(-c3ccc(Cl)c(F)c3)[nH]2)[C@@H]2CCCCN2)sc1CCO`, for which the CC50 in series [5] is 16.9 µM; in [12], 16.1 µM. In addition, the figures for the IC50 in series [13] (setting [16]) and in [11] (setting [15]) were 7.5 µM and 3.4 µM, respectively.
The corresponding values for `Cc1nc([C@H](NC(=O)c2ccc(-c3ccc(Cl)c(F)c3)[nH]2)[C@@H]2CCCCN2)sc1CCCO` are 12.6 µM, 8.2 µM, 5.1 µM and 4.5 µM.
The like results for `Cc1ccc(-c2ccc(C(=O)N[C@@H](c3nc(C)c(CO)s3)[C@@H]3CCCCN3)[nH]2)cc1F` were, in that order, 28.2 µM, 19.2 µM, 3.8 µM and 1.6 µM.
With `Cc1nc([C@@H](NC(=O)c2ccc(-c3ccc(Cl)cc3)[nH]2)[C@@H]2CCCCN2)sc1CCO`, the CC50 stood at 26.8 µM in series [5] and 17.3 µM in series [12]. For the same molecule, the figures for the IC50 in series [13] (setting [16]) and in series [11] (setting [15]) were 8.9 µM and 2 µM, respectively.
Take `Cc1nc([C@@H](NC(=O)c2ccc(-c3ccc(Cl)c(F)c3)[nH]2)[C@H]2CCCCN2)sc1CO`: the CC50 in series [5] came out at 17.2 µM; in [12] it was 15.2 µM. In addition, the IC50 was 3 µM in [13] (setting [16]) and 1.6 µM in series [11] (setting [15]).
For the molecule `Cc1ccc(-c2ccc(C(=O)N[C@@H](c3nc(C)c(CCCO)s3)[C@@H]3CCCCN3)[nH]2)cc1F`, the CC50 in series [5] came out at 20.6 µM; in series [12], 17 µM. Moreover, the figures for the IC50 in series [13] (setting [16]) and in series [11] (setting [15]) were 7.9 µM and 7.4 µM, respectively.
Take `Cc1nc([C@@H](CN)NC(=O)c2ccc(-c3ccc(Cl)c(F)c3)[nH]2)sc1CO`: the CC50 in [5] was determined as 22.7 µM; in series [12], 26 µM.
In the case of `Cc1nc([C@H](NC(=O)c2ccc(-c3ccc(Cl)cc3)[nH]2)[C@@H]2CCCCN2)sc1CCCO`, the CC50 was found to be 19 µM in [5] and 13.7 µM in series [12]. Further, the IC50 in series [13] (setting [16]) came out at 7.6 µM; in series [11] (setting [15]), 5.8 µM.
For `Cc1nc([C@@H](CN)NC(=O)c2ccc(-c3ccc(Cl)cc3)[nH]2)sc1CO`, the values for the CC50 in series [5] and in series [12] were 28.2 µM and 34.1 µM, respectively.
Turning to `Cc1nc([C@H](CN)NC(=O)c2ccc(-c3ccc(Cl)cc3)[nH]2)sc1CO`, the IC50 in series [2] came out at 11.9 µM; in [14] it was 30 µM. The CC50 in [5] is 25.8 µM; in series [12], 33.6 µM.
Molecule `Cc1nc([C@H](CN)NC(=O)c2ccc(-c3ccc(Cl)c(F)c3)[nH]2)sc1CO` displayed an IC50 in [2] of 15.2 µM. In addition, the CC50 in [5] is 30.5 µM; in series [12], 40.5 µM.
Consider `Cc1ccc(-c2ccc(C(=O)N[C@@H](CN)c3nc(C)c(CO)s3)[nH]2)cc1F`, for which the figures for the CC50 in series [5] and in [12] were 31.6 µM and 35 µM, respectively. In addition, the IC50 in series [13] (setting [16]) was 1.7 µM; in series [11] (setting [15]) it was 0.91 µM.
The like results for `Cc1ccc(-c2ccc(C(=O)N[C@@H](c3nc(C)c(CCO)s3)[C@@H]3CCCCN3)[nH]2)cc1F` were, in that order, 21.2 µM, 15.3 µM, 6.3 µM and 3 µM.
`Cc1nc([C@H](NC(=O)c2ccc(-c3ccc(Cl)c(F)c3)[nH]2)[C@@H]2CCCCN2)sc1CCO`: the CC50 came to 16.8 µM in [5] and 15.1 µM in series [12]. The IC50 in series [13] (setting [16]) came to 8 µM; in series [11] (setting [15]), 2.9 µM.
For `Cc1ccc(-c2ccc(C(=O)N[C@H](c3nc(C)c(CO)s3)[C@@H]3CCCCN3)[nH]2)cc1F`, the figures for the CC50 in series [5] and in [12] were 16.1 µM and 18 µM, respectively. Moreover, the IC50 is 2.7 µM in series [13] (setting [16]) and 3 µM in [11] (setting [15]).
The like results for `Cc1nc([C@H](NC(=O)c2ccc(-c3ccc(Cl)c(F)c3)[nH]2)[C@H]2CCCCN2)sc1CO` were, in that order, 26 µM, 17.4 µM, 3.2 µM and 2.6 µM.
For the molecule `Cc1nc([C@H](NC(=O)c2ccc(-c3ccc(Cl)cc3)[nH]2)[C@@H]2CCCCN2)sc1CCO`, the CC50 in series [5] amounted to 21 µM; in series [12], 15.4 µM. Further, the IC50 amounted to 5.7 µM in series [13] (setting [16]) and 4.6 µM in [11] (setting [15]).
With `Cc1nc(C(NC(=O)c2ccc(-c3ccc(Cl)cc3)[nH]2)C2CCCCN2)[nH]c1CO` (stereo in doubt; 35A), the values for the CC50 in series [5] (96 h) and in series [12] were 36.6 µM and 30 µM, respectively. The IC50 in series [13] (setting [16]) amounted to 14.1 µM; in series [11] (setting [15]), 10.2 µM.
Turning to `Cc1nc(C(NC(=O)c2ccc(-c3ccc(Cl)cc3)[nH]2)C2CCCCN2)[nH]c1CO` (stereo in doubt; 35B), the CC50 in series [5] (96 h) is 45.2 µM; in series [12], 33.8 µM. Further, the IC50 in series [13] (tzm-bl) worked out at 15.8 µM; in series [11] (mt2) it was 18 µM.
Turning to `Cc1nc(C(NC(=O)c2ccc(-c3ccc(Cl)c(F)c3)[nH]2)C2CCCCN2)[nH]c1CO` (stereo in doubt; 36A), the CC50 was found to be 31.1 µM in series [5] (96 h) and 26.7 µM in series [12]. Moreover, the IC50 in [13] (setting [16]) is 8.8 µM; in [11] (mt2), 10.6 µM.
As for `Cc1nc(C(NC(=O)c2ccc(-c3ccc(Cl)c(F)c3)[nH]2)C2CCCCN2)[nH]c1CO` (stereo in doubt; 36B), the CC50 in series [5] (96 h) is 36.4 µM; in series [12] it was 30.7 µM. Further, the IC50 in series [13] (tzm-bl) was found to be 16 µM; in [11] (mt2) it was 22.8 µM.
Regarding `Cc1ccc(-c2ccc(C(=O)NC(c3nc(C)c(CO)[nH]3)C3CCCCN3)[nH]2)cc1F` (stereo in doubt; 37A), the CC50 in [5] (96 h) was found to be 28.4 µM; in series [12], 33.3 µM. Also, the IC50 in series [13] (setting [16]) came to 9.4 µM; in series [11] (setting [15]), 12.9 µM.
Take `Cc1ccc(-c2ccc(C(=O)NC(c3nc(C)c(CO)[nH]3)C3CCCCN3)[nH]2)cc1F` (stereo in doubt; 37B): the CC50 came to 37.1 µM in [5] (96 h) and 34.5 µM in series [12]. In addition, the IC50 in series [13] (tzm-bl) was 16.9 µM; in [11] (mt2), 22.3 µM.
